The test system of assay [1] is M4Beu cell line. Briefly: In vitro cytotoxicity against M4Beu cells when co-administered with 50 uM cystemustine. It is filed as functional. Conditions: Homo sapiens, read-out: ED50 (the source's name). The essentials: (§1)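 M4Beu cells were plated at 200 cells/dish and left to adhere 20 h. They were given compound at 0-400 µM (100 mM DMSO stock) for 4 h at 37 °C, then 50 µM cystemustine for 2 h at 37 °C, then grown 14 days. Methanol-fixed, crystal-violet-stained colonies (>50 cells) were counted. ED50 was read graphically from the concentration plot of survival decrease relative to cystemustine alone. Each dose ran ≥3 times in triplicate.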

The subject of assay [2] is M4Beu cell line. Briefly: In vitro cytotoxicity in M4Beu cells after 4 hr exposure to 300 uM. Format: functional, Homo sapiens. The essentials: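 Colony-forming assay: M4Beu cells plated at 200 cells/dish, allowed to adhere 20 h, then exposed 4 h at 37 °C to compound at 300 µM (from 100 mM DMSO stock) with no cystemustine step. Medium then replaced, cells grown 14 days, fixed in methanol, stained with crystal violet. Colonies >50 cells counted; survival as percent of untreated control; at least three experiments in triplicate.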

In assay [3] the test system is M4Beu cell line. Briefly: Effective dose of compound associated with cystemustine (50 uM), required to reduce by 50% cell survival rate (M4Beu cells). It is filed as functional. The conditions noted are these: Homo sapiens, read-out: ED50 (the source's name). In a few lines: as §1

Drawing on ChEMBL document CHEMBL1130140, “O6-(alkyl/aralkyl)guanosine and 2'-deoxyguanosine derivatives: synthesis and ability to enhance chloroethylnitrosourea antitumor action” (1997), this text covers EC50 and Cell survival for 8 compounds.

In the case of `CC(=O)Nc1nc(OCc2ccc(Br)cc2)c2ncn([C@H]3C[C@H](O)[C@@H](CO)O3)c2n1`, the EC50 in the assay with M4Beu cell line [1] worked out at 211 µM.
On the same count and under the same terms, to `CC(=O)Nc1nc(OC(c2ccccc2)c2ccccc2)c2ncn(C3O[C@H](CO)[C@@H](O)[C@H]3O)c2n1` (stereo not given in full) belongs 400 µM.
In the assay with M4Beu cell line [2], `Nc1nc(OCc2ccc(I)cc2)c2ncn(C3O[C@H](CO)[C@@H](O)[C@H]3O)c2n1` (stereo not given in full) displayed a Cell survival of 100%. The EC50 in the assay with M4Beu cell line [1] turned out to be 122 µM.
On to `CC(=O)Nc1nc(OCc2ccc(Br)cc2)c2ncn(C3CC(OC(C)=O)C(COC(C)=O)O3)c2n1` (stereo not given), for which, in the assay on M4Beu cell line [1], the EC50 was 216 µM.
Regarding `CC(=O)Nc1nc(OCc2ccc(Br)cc2)c2ncn(C3OC(COC(C)=O)C(OC(C)=O)C3OC(C)=O)c2n1` (stereo not given), the EC50 in the assay on M4Beu cell line [3] was 400 µM.
For `CC(=O)Nc1nc(OCc2ccc(I)cc2)c2ncn(C3CC(OC(C)=O)C(COC(C)=O)O3)c2n1` (stereo not given), the EC50 in the assay with M4Beu cell line [1] was determined as 200 µM.
Consider `CC(=O)Nc1nc(OCc2ccc(I)cc2)c2ncn(C3CC(O)C(CO)O3)c2n1` (stereo not given), for which, in the assay on M4Beu cell line [1], the EC50 came out at 269 µM.
`Nc1nc(OCc2ccccc2)c2nc[nH]c2n1` [6-O-BENZYLGUANINE] gave a Cell survival with M4Beu cell line [2] of 110%. Also, the EC50 in the assay with M4Beu cell line [1] is 2 µM.
